The values below come from ChEMBL document CHEMBL1781963, “Discovery of novel hepatoselective HMG-CoA reductase inhibitors for treating hypercholesterolemia: a bench-to-bedside case study on tissue selective drug distribution” (Bioorg Med Chem Lett, 2011).

The test system of data set [1] is L6. Kind of data set: Selectivity ratio of IC50 for cholesterol synthesis in rat L6 cells to IC50 for cholesterol synthesis in rat hepatocytes.
Data set [2] concerns L6. In words: Inhibition of cholesterol synthesis in rat L6 cells assessed as reduction of [14C]-cholesterol level using [14C]-acetic acid preincubated for 3 hrs before addition of [14C]-acetic acid by scintillation counting. The data set is classed as functional, cell-based. The method, boiled down: (§1)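 Cholesterol synthesis inhibition measured in rat hepatocytes and rat myocyte cell line, giving IC50 for each. Mean ± SEM of n ≥ 2 independent determinations.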

The test system of data set [3] is Hepatocyte. In words: Inhibition of cholesterol synthesis in rat hepatocytes assessed as reduction of [14C]-cholesterol level using [14C]-acetic acid preincubated for 4 hrs before addition of [14C]-acetic acid by liquid scintillation counting. Type of data set: functional, cell-based. The procedure, abridged: as §1
Data set [4] has as its system Syrian golden hamster. Kind of data set: Inhibition of cholesterol synthesis in golden syrian hamster assessed as reduction of [14C]-cholesterol level at 10 mg/kg, po followed by 2 hrs after treated with 80 uCi, ip of [14C]-sodium acetate measured after 4 hrs by liquid scintillation counting relative to control. The data set is classed as functional. Particulars: Mesocricetus auratus. The procedure, abridged: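 Hamsters dosed po at 10 mg/kg at t = 0 h. Intraperitoneal 14C sodium acetate at t = 2 h, blood drawn at t = 4 h for 14C cholesterol. Percent inhibition vs untreated controls, n = 8/group.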

For data set [5], the system named is Syrian golden hamster. In words: Inhibition of cholesterol synthesis in golden syrian hamster assessed as reduction of [14C]-cholesterol level at 10 mg/kg, po followed by 3 hrs after treated with 80 uCi, ip of [14C]-sodium acetate measured after 5 hrs by liquid scintillation counting relative to control. Type of data set: functional. The following applies: Mesocricetus auratus. The method, boiled down: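 Separate hamster groups dosed po at 10 mg/kg at t = 0 h. 14C sodium acetate ip at t = 3 h, blood 14C cholesterol at t = 5 h. Percent change vs untreated controls, n = 8/group.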

The nature of data set [6]: Lipophilicity, log D of the compound at pH 7.4 by shake flask method. The following applies: buffer. The data set is classed as physicochemical. The procedure, abridged:
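Log D at pH 7.4 by shake flask.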

Data set [7] concerns the target T1, 3-hydroxy-3-methylglutaryl-coenzyme A reductase (Rattus norvegicus, UniProt P51639).
T1 sequence (P51639 whole entry): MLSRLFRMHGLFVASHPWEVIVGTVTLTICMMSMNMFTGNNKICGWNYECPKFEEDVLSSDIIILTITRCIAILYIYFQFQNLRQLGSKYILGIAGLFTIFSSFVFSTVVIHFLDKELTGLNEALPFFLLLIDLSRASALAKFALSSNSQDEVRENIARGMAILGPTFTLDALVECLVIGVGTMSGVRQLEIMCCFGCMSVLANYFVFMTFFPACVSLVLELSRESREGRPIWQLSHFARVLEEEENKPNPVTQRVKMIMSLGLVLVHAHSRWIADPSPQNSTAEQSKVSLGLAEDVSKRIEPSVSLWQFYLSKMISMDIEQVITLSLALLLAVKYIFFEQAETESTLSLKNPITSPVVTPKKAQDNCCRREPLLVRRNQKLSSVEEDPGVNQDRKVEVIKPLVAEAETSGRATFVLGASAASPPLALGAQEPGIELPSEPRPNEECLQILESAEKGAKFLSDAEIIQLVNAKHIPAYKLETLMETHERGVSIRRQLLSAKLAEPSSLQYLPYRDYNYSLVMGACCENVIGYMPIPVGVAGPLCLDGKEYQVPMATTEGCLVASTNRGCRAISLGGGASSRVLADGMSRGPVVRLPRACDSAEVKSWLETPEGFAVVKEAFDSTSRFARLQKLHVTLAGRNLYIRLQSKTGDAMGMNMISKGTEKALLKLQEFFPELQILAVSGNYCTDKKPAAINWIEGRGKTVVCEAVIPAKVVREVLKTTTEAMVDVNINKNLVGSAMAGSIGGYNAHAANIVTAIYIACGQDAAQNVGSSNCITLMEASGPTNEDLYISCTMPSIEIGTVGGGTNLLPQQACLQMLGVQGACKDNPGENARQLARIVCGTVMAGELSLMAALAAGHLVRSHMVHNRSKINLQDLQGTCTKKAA
In words: Inhibition of HMG-CoA reductase in Sprague-Dawley rat liver microsomes using [14C]HMG-CoA as substrate preincubated for 0.5 hrs before substrate addition measured after 0.75 hrs by beta scintillation counting. The arrangement: species or system Microsome. The method, boiled down: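 Enzyme inhibition was measured in an HMG-CoA reductase preparation from rat microsomes. IC50 is reported as mean ± SEM of n ≥ 2 independent determinations.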
(In general: Liver microsomes are a subcellular fraction often used to study metabolism.)

One may read the IC50 as the concentration needed to halve the response being measured. As a reminder, the inhibition in vivo is the change of the read-out against control, counted positive when it falls. For orientation: logD means lipophilicity at a set pH, counting ionised and neutral species. Low values mean lower lipophilicity, high ones higher lipophilicity.

As to `COc1cccc(CNC(=O)c2nc(-c3ccc(F)cc3)n(CC[C@@H](O)C[C@@H](O)CC(=O)[O-])c2C2CC2)c1.[Na+]`, the “Ratio IC50” value in data set [1] is reported as 2960. Besides, the IC50 in data set [2] turned out to be 538 nM; in data set [3], 0.2 nM; in data set [7], 1.2 nM. In addition, the inhibition in vivo at 10 mg/kg in data set [4] was -53%; in data set [5], -42%. Besides, in data set [6], the logD is 0.11.

Consider `COc1ccc(CNC(=O)c2nc(-c3ccc(F)cc3)n(CC[C@@H](O)C[C@@H](O)CC(=O)[O-])c2C2CC2)cc1F.[Na+]`, for which the “Ratio IC50” value in data set [1] worked out at 4450. Also, the IC50 in data set [2] stood at 890 nM; in data set [3], 0.2 nM; in data set [7] it was 3.7 nM. Further, the figures for the inhibition in vivo at 10 mg/kg in data set [4] and in data set [5] were -36% and 0%, respectively.

As to `O=C([O-])C[C@H](O)C[C@H](O)CCn1c(-c2ccc(F)cc2)nc(C(=O)NCc2ccc(F)cc2)c1C1CC1.[Na+]`, the “Ratio IC50” value in data set [1] is 2310. The IC50 in data set [2] amounted to 1620 nM; in data set [3], 0.7 nM; in data set [7], 3.4 nM. Also, the inhibition in vivo at 10 mg/kg in data set [5] is 0%. The logD in data set [6] was determined as 0.17.

With `Cc1ccccc1CNC(=O)c1nc(-c2ccc(F)cc2)n(CC[C@@H](O)C[C@@H](O)CC(=O)[O-])c1C1CC1.[Na+]`, in data set [1], the “Ratio IC50” value is given as 48500. The IC50 in data set [2] came to 4850 nM; in data set [3], 0.1 nM; in data set [7] it was 4.9 nM. Further, the inhibition in vivo at 10 mg/kg in data set [5] amounted to 0%. The same compound came in with a logD in data set [6] of 0.44.

`Cc1ccc(CNC(=O)c2nc(-c3ccc(F)cc3)n(CC[C@@H](O)C[C@@H](O)CC(=O)[O-])c2C2CC2)cc1F.[Na+]`: the “Ratio IC50” value in data set [1] is 2240. In addition, the figures for the IC50 in data set [2], in data set [3] and in data set [7] were 224 nM, 0.1 nM and 4.1 nM, respectively. In data set [6], this compound returned a logD of 0.69.

On to `O=C(O)C[C@H](O)C[C@H](O)CCn1c(-c2ccc(F)cc2)nc(C(=O)NCc2ccccc2F)c1C1CC1`, for which the IC50 was 27200 nM in data set [2] and 1.5 nM in data set [7]. Moreover, in data set [5], the inhibition in vivo at 10 mg/kg was -4%. The compound further displayed a logD in data set [6] of 0.08.

`O=C([O-])C[C@H](O)C[C@H](O)CCn1c(-c2ccc(F)cc2)nc(C(=O)NCc2ccccc2)c1C1CC1.[Na+]`: in data set [1], the “Ratio IC50” value was determined as 3160. For the same compound, the IC50 came out at 632 nM in data set [2], 0.2 nM in data set [3] and 1.4 nM in data set [7]. In addition, in data set [4], the inhibition in vivo at 10 mg/kg is -58%. Moreover, the logD in data set [6] came out at 0.03.

`Cc1cccc(CNC(=O)c2nc(-c3ccc(F)cc3)n(CC[C@@H](O)C[C@@H](O)CC(=O)[O-])c2C2CC2)c1.[Na+]`: in data set [1], the “Ratio IC50” value is 1770. For the same compound, the IC50 was 532 nM in data set [2], 0.3 nM in data set [3] and 7.2 nM in data set [7]. The inhibition in vivo at 10 mg/kg in data set [4] is -54%; in data set [5] it was -50%. Besides, the logD in data set [6] was 0.47.

On to `Cc1ccc(CNC(=O)c2nc(-c3ccc(F)cc3)n(CC[C@@H](O)C[C@@H](O)CC(=O)[O-])c2C2CC2)cc1.[Na+]`, for which the “Ratio IC50” value in data set [1] is given as 1780. Besides, the results for the IC50 in data set [2], in data set [3] and in data set [7] were 178 nM, 0.1 nM and 1.7 nM, respectively. Besides, the inhibition in vivo at 10 mg/kg in data set [4] was -79%; in data set [5], -36%. In data set [6], this compound yielded a logD of 0.45.

As to `COc1ccc(CNC(=O)c2nc(-c3ccc(F)cc3)n(CC[C@@H](O)C[C@@H](O)CC(=O)[O-])c2C2CC2)cc1.[Na+]`, in data set [1], the “Ratio IC50” value amounted to 32000. Further, the values for the IC50 in data set [2], in data set [3] and in data set [7] were 6400 nM, 0.2 nM and 1.2 nM, respectively. Moreover, in data set [4], the inhibition in vivo at 10 mg/kg is -60%. Further, the logD in data set [6] came out at 0.02.

Regarding `O=C([O-])C[C@H](O)C[C@H](O)CCn1c(-c2ccc(F)cc2)nc(C(=O)NCc2ccc(F)c(F)c2)c1C1CC1.[Na+]`, the “Ratio IC50” value in data set [1] is 5560. In addition, the IC50 in data set [2] was found to be 2780 nM; in data set [3], 0.5 nM; in data set [7] it was 1.2 nM. Also, the inhibition in vivo at 10 mg/kg in data set [5] is -8%.

The compound `CCc1c(C(=O)NCc2ccccc2)nc(-c2ccc(F)cc2)n1CC[C@@H](O)C[C@@H](O)CC(=O)O` showed an IC50 in data set [7] of 123 nM.

On to `NC(=O)c1ccc(CNC(=O)c2nc(-c3ccc(F)cc3)n(CC[C@@H](O)C[C@@H](O)CC(=O)[O-])c2C2CC2)cc1.[Na+]`, for which the Ratio IC50 in data set [1] was greater than 250000. Also, the IC50 in data set [2] was greater than 100000 nM; in data set [3], 0.4 nM; in data set [7], 7.2 nM. For the same compound, the inhibition in vivo at 10 mg/kg in data set [5] came out at 0%. For the same compound, the logD in data set [6] is -1.1.

`CN(C)S(=O)(=O)c1ccc(CNC(=O)c2nc(-c3ccc(F)cc3)n(CC[C@@H](O)C[C@@H](O)CC(=O)[O-])c2C2CC2)cc1.[Na+]`: the Ratio IC50 in data set [1] was greater than 200000. The IC50 in data set [2] was greater than 100000 nM; in data set [3], 0.5 nM; in data set [7] it was 4.9 nM. Also, the inhibition in vivo at 10 mg/kg in data set [5] was 0%. The same compound showed a logD in data set [6] of -0.46.

In data set [7], `Cc1c(C(=O)NCc2ccccc2)nc(-c2ccc(F)cc2)n1CC[C@@H](O)C[C@@H](O)CC(=O)O` returned an IC50 of 94 nM.

In the case of `CC(C)c1c(C(=O)NCc2ccccc2)nc(-c2ccc(F)cc2)n1CC[C@@H](O)C[C@@H](O)CC(=O)[O-].[Na+]`, in data set [1], the “Ratio IC50” value is 10100. Moreover, the results for the inhibition in vivo at 10 mg/kg in data set [4] and in data set [5] were -53% and -7%, respectively. Moreover, the logD in data set [6] was found to be 0.64.

For the compound `COc1ccccc1CNC(=O)c1nc(-c2ccc(F)cc2)n(CC[C@@H](O)C[C@@H](O)CC(=O)[O-])c1C1CC1.[Na+]`, in data set [1], the “Ratio IC50” value is on record as 107000. Besides, the figures for the IC50 in data set [2], in data set [3] and in data set [7] were 10700 nM, 0.1 nM and 7 nM, respectively. Further, in data set [6], the logD came out at 0.16.

As for `O=C([O-])C[C@H](O)C[C@H](O)CCn1c(-c2ccc(F)cc2)nc(C(=O)NCc2ccc(F)cc2F)c1C1CC1.[Na+]`, the “Ratio IC50” value in data set [1] turned out to be 24350. The IC50 came to 4870 nM in data set [2], 0.2 nM in data set [3] and 1.2 nM in data set [7]. Further, in data set [4], the inhibition in vivo at 10 mg/kg is -46%.

On to `CCCc1c(C(=O)NCc2ccccc2)nc(-c2ccc(F)cc2)n1CC[C@@H](O)C[C@@H](O)CC(=O)O`, for which, in data set [7], the IC50 amounted to 26 nM.
